Experimental findings from ChEMBL document CHEMBL3621183, “Discovery and crystallography of bicyclic arylaminoazines as potent inhibitors of HIV-1 reverse transcriptase” (Bioorg Med Chem Lett, 2015) are described below.

The structures appear in SMILES notation. ≈ marks a conversion by molar mass, not a printed value.

Data set [1] has as its system Human immunodeficiency virus 1. As to the kind of experiment: Antiviral activity against HIV1 3B harboring reverse transcriptase K103N/Y181C double mutant infected in human MT2 cells assessed as protection against viral infection by MTT assay. The data set is classed as functional, organism-based. Summed up:
(§1)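 MT-2 human T-cells infected with the HIV-1 IIIB strain carrying the listed RT mutation. […] Triplicate samples at each concentration. Compounds were >95% pure by HPLC.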
A general note: Tetrazolium dyes change colour on reduction, which living cells bring about.

In data set [2] the test system is Human immunodeficiency virus 1. As to the kind of experiment: Antiviral activity against wild type HIV1 3B infected in human MT2 cells assessed as protection against viral infection by MTT assay. The data set is classed as functional, organism-based. Particulars: Human immunodeficiency virus 1, 3B; call rule not given here. An outline of the steps: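 HIV-1 IIIB strain tested in MT-2 human T-cells. […] Triplicate samples at each concentration.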

In data set [3] the test system is Human immunodeficiency virus 1. In words: Antiviral activity against HIV1 3B harboring reverse transcriptase Y181C mutant infected in human MT2 cells assessed as protection against viral infection by MTT assay. Type of data set: functional, organism-based. Summed up:
as §1

Data set [4] deals with MT2. As to the kind of experiment: Cytotoxicity against human MT2 cells assessed as growth inhibition by MTT assay. The data set is classed as cell-based.
A short description of data set [5]: Aqueous solubility of the compound in Britton-Robinson buffer at pH 6.5 at 25 degC by shake flask method. The data set is classed as physicochemical. Summed up: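 Shake-flask method. Supernatant collected through a 0.2 μm syringe filter and quantified by UV-vis spectrophotometry.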
Where [6] appears, read: Human immunodeficiency virus 1, 3B, MT2, read-out: EC50.

On to `N#Cc1ccc(Nc2nccc(Nc3ccn4cc(C#N)cc4c3)n2)cc1`, for which the EC50 (as a rule, the concentration giving half of the maximal effect) is “Not Active” in data set [1] (mt2), 200 nM in data set [2] and “Not Active” in data set [3] (mt2). The 50% cytotoxic concentration (CC50) (in general, the concentration giving 50% cytotoxicity) in data set [4] is above 100000 nM.

`Cc1cn2cc(C#N)cc2cc1Nc1ccnc(Nc2ccc(C#N)cc2)n1`: the EC50 in data set [1] (setting [6]) amounted to 6200 nM; in data set [2], 30 nM; in data set [3] (setting [6]), 510 nM. In data set [4], the 50% cytotoxic concentration (CC50) was 72000 nM.

As to `Cc1c(Nc2ccnc(Nc3ccc(C#N)cc3)n2)ccn2cc(C#N)cc12`, the EC50 in data set [1] (setting [6]) worked out at 170 nM; in data set [2], 1.4 nM; in data set [3] (setting [6]), 26 nM. Besides, in data set [4], the CC50 was above 100000 nM.

Turning to `Cc1cn2cc(C#N)cc2c(C)c1Nc1ccnc(Nc2ccc(C#N)cc2)n1`, the half-maximal effective concentration (EC50) in data set [1] (setting [6]) is 39 nM; in data set [2], 1 nM; in data set [3] (setting [6]) it was 0.57 nM. Also, in data set [5], the solubility (thermodynamic) – broadly, solubility found after equilibrating the solid with the medium – turned out to be 8.2 µg/mL (≈ 21.6 µM). Moreover, in data set [4], the half-maximal cytotoxic concentration (CC50) amounted to 10100 nM.

As to `N#Cc1ccc(Nc2nccc(Nc3cc4cc(C#N)cn4cc3F)n2)cc1`, the results for the EC50 in data set [1] (setting [6]), in data set [2] and in data set [3] (setting [6]) were 4600 nM, 200 nM and 1600 nM, respectively. The CC50 in data set [4] worked out at 76000 nM.

Consider `N#Cc1ccc(Nc2nccc(Nc3c(F)cn4cc(C#N)cc4c3F)n2)cc1`, for which the values for the EC50 entry in data set [1] (mt2), in data set [2] and in data set [3] (setting [6]) were “Not Active”, 1.4 nM and 98 nM, respectively. Also, in data set [4], the CC50 stood at 1000 nM.

Regarding `Cc1cn2cc(C#N)cc2c(C)c1Nc1ncnc(Nc2ccc(C#N)cc2)n1`, the concentration for a half-maximal effect (EC50) in data set [1] (setting [6]) was 32 nM; in data set [2] it was 0.52 nM; in data set [3] (setting [6]), 7.1 nM. Moreover, the solubility (thermodynamic) in data set [5] was determined as 33.1 µg/mL (≈ 87 µM). For the same compound, the 50% cytotoxic concentration (CC50) in data set [4] was 16000 nM.

Consider `Cc1cn2cc(C#N)cc2c(C)c1Nc1nc(Cl)nc(Nc2ccc(C#N)cc2)n1`, for which the EC50 entry in data set [1] (mt2) is “Not Active”; in data set [2], 14000 nM; in data set [3] (mt2) it was “Not Active”. The CC50 in data set [4] worked out at 38000 nM.

Consider `N#Cc1ccc(Nc2ncnc(Nc3c(F)cn4cc(C#N)cc4c3F)n2)cc1`, for which the EC50 stood at 2200 nM in data set [1] (setting [6]), 2.7 nM in data set [2] and 230 nM in data set [3] (setting [6]). The half-maximal cytotoxic concentration (CC50) in data set [4] is 20000 nM.

On to `Cc1c(Nc2nc(Nc3ccc(C#N)cc3)nc(OCCCN3CCOCC3)n2)ccn2cc(C#N)cc12`, for which the concentration giving a half-maximal response (EC50) result was “Not Active” in data set [1] (mt2), 1900 nM in data set [2] and “Not Active” in data set [3] (mt2). Further, the half-maximal cytotoxic concentration (CC50) in data set [4] worked out at 10000 nM.

Take `N#Cc1ccc(Nc2nccc(Nc3ccc4cc(C#N)ccc4c3)n2)cc1`: the results for the half-maximal effective concentration (EC50) in data set [1] (setting [6]), in data set [2] and in data set [3] (setting [6]) were 520 nM, 24 nM and 170 nM, respectively. For the same compound, the CC50 in data set [4] is above 100000 nM.

For the compound `Cc1c(Nc2ccnc(Nc3ccc(C#N)cc3)n2)ccc2cc(C#N)ccc12`, the EC50 in data set [1] (setting [6]) worked out at 130 nM; in data set [2], 7 nM; in data set [3] (setting [6]) it was 8.5 nM. In data set [4], the cytotoxic concentration (CC50) was above 100000 nM.

Turning to `Cc1cc2cc(C#N)ccc2c(C)c1Nc1ccnc(Nc2ccc(C#N)cc2)n1`, the figures for the EC50 in data set [1] (setting [6]), in data set [2] and in data set [3] (setting [6]) were 6.9 nM, 2.9 nM and 2.2 nM, respectively. Also, in data set [5], the thermodynamic solubility is 12.2 µg/mL (≈ 31.2 µM). Further, in data set [4], the 50% cytotoxic concentration (CC50) was found to be 7800 nM.

For the compound `N#Cc1ccc(Nc2nccc(Nc3ccc4cc(C#N)ccc4c3F)n2)cc1`, the concentration giving a half-maximal response (EC50) in data set [1] (setting [6]) came out at 790 nM; in data set [2], 6 nM; in data set [3] (setting [6]) it was 70 nM. Also, in data set [4], the CC50 was determined as 45000 nM.

On to `N#Cc1ccc(Nc2nccc(Nc3c(F)cc4cc(C#N)ccc4c3F)n2)cc1`, for which the results for the half-maximal effective concentration (EC50) in data set [1] (setting [6]), in data set [2] and in data set [3] (setting [6]) were 50 nM, 1.8 nM and 6 nM, respectively. Also, the CC50 in data set [4] worked out at 4800 nM.

On to `Cc1cc2cc(C#N)ccc2c(C)c1Nc1ncnc(Nc2ccc(C#N)cc2)n1`, for which the concentration for a half-maximal effect (EC50) in data set [1] (setting [6]) came to 7 nM; in data set [2], 1.1 nM; in data set [3] (setting [6]), 1.3 nM. The compound further had a thermodynamic solubility in data set [5] of 28.7 µg/mL (≈ 73.3 µM). Also, in data set [4], the CC50 is 9500 nM.

For `Cc1cc2cc(C#N)ccc2c(C)c1Nc1nc(Cl)nc(Nc2ccc(C#N)cc2)n1`, the half-maximal effective concentration (EC50) stood at 67 nM in data set [1] (setting [6]), 2.3 nM in data set [2] and 41 nM in data set [3] (setting [6]). In addition, the cytotoxic concentration (CC50) in data set [4] was found to be 7500 nM.

Consider `N#Cc1ccc(Nc2ncnc(Nc3c(F)cc4cc(C#N)ccc4c3F)n2)cc1`, for which the values for the EC50 in data set [1] (setting [6]), in data set [2] and in data set [3] (setting [6]) were 65 nM, 1.2 nM and 7 nM, respectively. Also, in data set [4], the 50% cytotoxic concentration (CC50) is above 100000 nM.

`N#Cc1ccc(Nc2nc(Nc3ccc4cc(C#N)ccc4c3)nc(OCCCN3CCOCC3)n2)cc1`: the EC50 was 150 nM in data set [1] (setting [6]), 120 nM in data set [2] and “Not Active” in data set [3] (mt2). Further, in data set [4], the cytotoxic concentration (CC50) amounted to 1200 nM.

On to `Cc1c(Nc2nc(Nc3ccc(C#N)cc3)nc(OCCCN3CCOCC3)n2)ccc2cc(C#N)ccc12`, for which the EC50 in data set [1] (setting [6]) worked out at 98 nM; in data set [2] it was 21 nM; in data set [3] (setting [6]), 58 nM. In addition, the CC50 in data set [4] was 5900 nM.

In the case of `N#Cc1ccc(Nc2nc(Nc3ccc4cc(C#N)ccc4c3F)nc(OCCCN3CCOCC3)n2)cc1`, the EC50 in data set [1] (setting [6]) came out at 180 nM; in data set [2], 36 nM; in data set [3] (setting [6]) it was 160 nM. Besides, the CC50 in data set [4] was determined as 3800 nM.

Consider `Cc1cc2cc(C#N)ccc2c(C)c1Nc1nc(Nc2ccc(C#N)cc2)nc(OCCCN2CCOCC2)n1`, for which the EC50 stood at 16 nM in data set [1] (setting [6]), 17 nM in data set [2] and 36 nM in data set [3] (setting [6]). For the same compound, the cytotoxic concentration (CC50) in data set [4] came to 17000 nM.
